# Measured values as given in ChEMBL document CHEMBL4613269, “2-((4-Arylpiperazin-1-yl)methyl)benzonitrile Derivatives as Orally Available Inhibitors of Hepatitis C Virus with a Novel Mechanism of Action” (J Med Chem, 2020).
# Legend:
# Hepatitis C virus [1] = experiment: Antiviral activity against HCV J6/JFH/JC1 infected in human Huh7.5 cells assessed as reduction in viral RNA levels incubated for 72 hrs by qRT-PCR analysis; type: functional, organism-based, Hepacivirus hominis; conditions: for EC50: J6/JFH/JC1, Huh7.5, 72 h
# How it was run: (§1)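 Huh7.5 cells seeded 24 h, then infected with wild-type (or mutant) HCV with compound added at the same time. Incubated 72 h. Intracellular HCV RNA measured by qRT-PCR, 2^-ΔCt method, normalized to GAPDH. Eight-step 1:5 serial dilutions in triplicate; EC50 by Reed & Muench; three independent experiments.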
# [2] = Cytotoxicity in human Huh7.5 cells assessed as reduction in cell viability incubated for 96 hrs by MTT assay; type: cell-based
# How it was run: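 Huh7.5 cells seeded 24 h before compound addition. Viability read by MTT at 96 h. Eight-step 1:5 serial dilutions in triplicate; CC50 by Reed & Muench; three independent experiments.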
# Hepatitis C virus [3] = experiment: Antiviral activity against HCV J6/JFH/JC1 infected in human Huh7.5 cells incubated for 72 hrs by In-Cell Western assay; type: functional, organism-based, Hepacivirus hominis; conditions: J6/JFH/JC1, Huh7.5, 72 h
# How it was run: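 Huh7.5 cells infected with HCVcc (MOI 0.1) and treated with compound at the same time for 72 h. Cells fixed with PFA, permeabilized, then stained for HCV Core and GAPDH with IR-dye secondaries. Core signal normalized to GAPDH. Eight-step 1:5 dilutions in triplicate; EC50 by Reed & Muench; mean of three experiments.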
# [4] = Selectivity index, ratio of CC50 for cytotoxicity in human Huh7.5 cells assessed as reduction in cell viability incubated for 96 hrs by MTT assay to EC50 for antiviral activity against HCV J6/JFH/JC1 infected in human Huh7.5 cells incubated for 72 hrs by In-Cell Western assay; type: toxicity, cell-based; conditions: read-out: Ratio CC50/EC50
# How it was run: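 HCVcc (MOI=0.1) infected Huh7.5 cells co-treated with eight-step 1:5 serial dilutions, triplicate wells. After 72 h, fixed, permeabilized, and stained for HCV Core and GAPDH with IR-dye secondaries. Core normalized to GAPDH. CC50 came from MTT at 96 h in uninfected Huh7.5 cells. EC50/CC50 were derived by Reed & Muench, mean ± SD of three independent experiments.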
# [5] = Selectivity index, ratio of CC50 for cytotoxicity in human Huh7.5 cells assessed as reduction in cell viability incubated for 96 hrs by MTT assay to EC50 antiviral activity against HCV J6/JFH/JC1 infected in human Huh7.5 cells assessed as reduction in viral RNA levels incubated for 72 hrs by qRT-PCR analysis; type: toxicity, cell-based; conditions: read-out: Ratio CC50/EC50
# How it was run: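 Selectivity index = CC50/EC50. CC50: Huh7.5 cells seeded at 3×10^4/cm², medium with compound added at 24 h, MTT read at 96 h. EC50: HCVcc-infected Huh7.5 cells treated for 72 h, HCV RNA by qRT-PCR normalised to GAPDH. Serial 1:5 dilutions in eight steps, Reed & Muench calculation, means ± SD of three independent experiments.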
# Hepatitis C virus [6] = experiment: Antiviral activity against wild type HCV by qRT-PCR analysis based by Reed-Muench method; type: functional, organism-based, Hepacivirus hominis; how it was run: as §1
# Hepatitis C virus [7] = experiment: Antiviral activity against HCV expressing NS5B S282T mutant by qRT-PCR analysis based by Reed-Muench method; type: functional, organism-based, Hepacivirus hominis
# How it was run: (§2)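 Huh7.5 cells seeded at 3×10^4/cm², infected 24 h later with wild-type or mutant HCV stock while compound or solvent was added at the same time. Intracellular HCV RNA measured by qRT-PCR at 72 h, normalised to GAPDH, 2^-ΔCT method. EC50 by Reed & Muench from eight-step 1:5 serial dilutions, triplicate wells.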
# Coxsackievirus B3 = experiment: Antiviral activity against Coxsackievirus B3 infected in Vero cells assessed as reduction in virus-induced cytopathic effect incubated for 48 hrs by Reed-Muench method; type: functional, organism-based; conditions: Enterovirus B
# [8] = Cytotoxicity in African green monkey Vero cells assessed as reduction in cell viability; type: cell-based; conditions: chlorocebus sabaeus
# [9] = Selectivity index, ratio of CC50 for cytotoxicity in African green monkey Vero cells to EC50 for Antiviral activity against Coxsackievirus B3 infected in Vero cells; type: toxicity, cell-based; conditions: read-out: Ratio CC50/EC50
# [10] = Cytotoxicity in African green monkey Vero E6 cells assessed as reduction in cell viability; type: cell-based, Vero C1008; conditions: chlorocebus sabaeus
# [11] = Selectivity index, ratio of CC50 for cytotoxicity in African green monkey Vero E6 cells to EC50 for Antiviral activity against Zika virus infected in Vero E6 cells; type: toxicity, cell-based, Vero C1008; conditions: read-out: Ratio CC50/EC50
# [12] = Oral bioavailability in Sprague-Dawley rat 15 mg/kg measured after 0.25 to 72 hrs by LC-MS/MS analysis; type: ADME, organism-based; conditions: in vivo
# Hepatitis C virus [13] = experiment: Antiviral activity against HCV expressing NS3 D168V mutant by qRT-PCR analysis based by Reed-Muench method; type: functional, organism-based, Hepacivirus hominis; how it was run: as §2
Structure (SMILES),CC50 at 96 h [2] [µM],EC50 (Hepatitis C virus [3]) [µM],selectivity ratio [4],also measured
CC(C)OC(=O)[C@H](C)N[P@](=O)(OC[C@H]1O[C@@H](n2ccc(=O)[nH]c2=O)[C@](C)(F)[C@@H]1O)Oc1ccccc1 [SOFOSBUVIR],> 200,0.104,> 1920,EC50 (Hepatitis C virus [1]): 0.046 µM; selectivity ratio [5]: > 4350; EC50 (Hepatitis C virus [6]): 0.0294 µM; EC50 (Hepatitis C virus [7]): 0.148 µM
Cc1ccc(NCc2cc(N3CCNCC3)ccc2C#N)cc1,18.8,,,EC50 (Hepatitis C virus [1]): 1.68 µM
CN(C)CCN(C)c1ccc(C#N)c(CN2CCN(c3ccc(N)cc3)CC2)c1,55.2,6.43,8,
COc1ccc(NCc2cc(N3CCN(C)CC3)ccc2C#N)cc1,48.2,,,EC50 (Hepatitis C virus [1]): 2.14 µM
CN(C)CCN(C)c1ccc(C(N)=O)c(CN2CCN(c3ccc(Cl)cc3)CC2)c1,15.5,1.16,13,
CN(C)CCN(C)c1ccc(C#N)c(CN2CCN(c3ccc(Cl)cc3F)CC2)c1,13.2,0.205,64,
CN(C)CCN(C)c1ccc(C#N)c(CN2CCN(c3ccc(Cl)cc3[N+](=O)[O-])CC2)c1,12.5,0.217,57,
Cc1ccc(N2CCN(Cc3cc(N(C)CCN(C)C)ccc3C#N)CC2)cc1,36.2,0.399,90,
Cc1ccc(N(C)Cc2cc(N3CCN(C)CC3)ccc2C#N)cc1,82,,,EC50 (Hepatitis C virus [1]): 0.89 µM
CN(C)CCN(C)c1ccc(C#N)c(CN2CCN(c3ccc(Cl)cc3Cl)CC2)c1,9.85,0.166,59,
N#Cc1ccc(N2CCNC(=O)C2)cc1CN1CCN(c2ccc(Cl)cc2)CC1,> 200,79.4,> 2,
COc1ccc(N2CCN(Cc3cc(N(C)CCN(C)C)ccc3C#N)CC2)cc1,45.5,1.44,31,
Cc1cc(CCCOc2c(C)cc(-c3noc(C(F)(F)F)n3)cc2C)on1 [PLECONARIL],,,,EC50 (Coxsackievirus B3): 0.002 µM; CC50 [8]: > 1.05 µM; selectivity ratio [9]: > 525
N#Cc1ccc(NCCN2CCOCC2)cc1CN1CCN(c2ccc(Cl)cc2)CC1,76.3,4.69,16,
Cc1ccc(NCc2cc(N3CCOCC3)ccc2C#N)cc1,133,,,EC50 (Hepatitis C virus [1]): > 66.7 µM
NC(=O)c1ncn([C@@H]2O[C@H](CO)[C@@H](O)[C@H]2O)n1 [RIBAVIRIN],,,,CC50 [10]: > 200 µM; selectivity ratio [11]: > 6
CN1CCN(c2ccc(C#N)c(CNc3ccc(Cl)cc3)c2)CC1,18.3,,,EC50 (Hepatitis C virus [1]): 0.42 µM
N#Cc1ccc(NCc2ccccn2)cc1CN1CCN(c2ccc(Cl)cc2)CC1,> 200,13.7,> 14,
CN(C)CCN(C)c1ccc(C#N)c(CN2CCN(Cc3ccc(Cl)cc3)CC2)c1,15.6,1.05,14,
CN(C)CCN(C)c1cccc(CN2CCN(c3ccc(Cl)cc3)CC2)c1,13.6,0.936,14,
CN(C)CCN(C)c1ccc(C#N)c(CN(C)c2ccc(Cl)cc2)c1,15.5,0.506,30.6,EC50 (Hepatitis C virus [1]): 0.18 µM; bioavailability [12]: < 5%
CN(C)c1ccc(C#N)c(CN2CCN(c3ccc(Cl)cc3)CC2)c1,> 200,57.5,> 3,
CN(C)CCN(C)c1ccc(C#N)c(CN2CCC(c3ccc(Cl)cc3)CC2)c1,3.75,0.142,26,
CN(C)CCN(C)c1ccc(C#N)c(CN2CCN(c3ccc([N+](=O)[O-])cc3)CC2)c1,12.8,0.314,40,

Structure (SMILES),CC50 at 96 h [2] [µM],EC50 (Hepatitis C virus [3]) [µM],selectivity ratio [4],also measured
Cc1ccc(NCc2cc(N3CCN(C)CC3)ccc2C#N)cc1,37.4,,,EC50 (Hepatitis C virus [1]): 1.62 µM; bioavailability [12]: < 5%
CN(C)CCN(C)c1ccc(C#N)c(CN2CCN(c3ccc(Br)cc3)CC2)c1,13.3 to 15.6,0.104,128,Activity (Hepatitis C virus [1]; Hepacivirus hominis): Dose-dependent effect; EC50 (Hepatitis C virus [1]): 0.031 µM; selectivity ratio [5]: 503
CN(C)CCN(C)c1ccc(C#N)c(CN2CCN(c3ccc(F)cc3)CC2)c1,52.1,0.749,70,
CN(C)CCN(C)c1ccc(C#N)c(CN2CCN(c3ccc(Cl)nc3)CC2)c1,52.6,2.51,21,
CN(C)CCN(C)c1ccc(C#N)c(CN2CCN(c3ccncc3)CC2)c1,44.7,2.74,16,
Cc1cc(Cl)ccc1N1CCN(Cc2cc(N(C)CCN(C)C)ccc2C#N)CC1,10.1,0.203,49,
COc1ccc2c(O[C@@H]3C[C@H]4C(=O)N[C@]5(C(=O)NS(=O)(=O)C6CC6)C[C@H]5/C=C/CCCCN(C)C(=O)[C@@H]4C3)cc(-c3nc(C(C)C)cs3)nc2c1C,,,,EC50 (Hepatitis C virus [6]): 0.0092 µM; EC50 (Hepatitis C virus [13]): > 1 µM
CN1CCCN(c2ccc(C#N)c(CN3CCN(c4ccc(Cl)cc4)CC3)c2)CC1,12.5,0.153,81,
CC1CN(Cc2cc(N(C)CCN(C)C)ccc2C#N)CCN1c1ccc(Cl)cc1 (stereo not given),13.7,0.321,42,
N#Cc1ccc(N2CCC(N3CCCC3)CC2)cc1CN1CCN(c2ccc(Cl)cc2)CC1,13.5,0.318,42,
N#Cc1ccc(OCCN2CCCC2)cc1CN1CCN(c2ccc(Cl)cc2)CC1,16.6,0.814,20,
CN(C)CCNc1ccc(C#N)c(CN2CCN(c3ccc(Cl)cc3)CC2)c1,14.8,0.952,15,
CN(C)CCN(C)c1ccc(C#N)c(CN2CCNCC2)c1,> 200,35,> 5,
CC(C)CCNc1ccc(C#N)c(CN2CCN(c3ccc(Cl)cc3)CC2)c1,> 200,119,> 1,
CN(C)CCCN(C)c1ccc(C#N)c(CN2CCN(c3ccc(Cl)cc3)CC2)c1,15.6,0.423,36,
CN(C)CCN(C)c1ccc(C#N)c(CN2CCN(c3ccccc3)CC2)c1,50.2,0.902,55,
CN(C)CCN(C)c1ccc(C#N)cc1CN1CCN(c2ccc(Cl)cc2)CC1,14.6,1.33,11,
CCC(=O)N(C)CCN(C)c1ccc(C#N)c(CN2CCN(c3ccc(Cl)cc3)CC2)c1,40,7.29,5,
CN1CCN(c2ccc(C#N)c(CN3CCN(c4ccc(Cl)cc4)CC3)c2)CC1,16.1,0.783,20,
N#Cc1ccc(N2CCNCC2)cc1CN1CCN(c2ccc(Cl)cc2)CC1,13.7,0.657,20,
CN(C)CCN(C)c1ccc(C#N)c(CN2CCN(c3ccc(C#N)cc3)CC2)c1,9.05,1.87,4,
CCN1CCCC1CNc1ccc(C#N)c(CN2CCN(c3ccc(Cl)cc3)CC2)c1 (stereo not given),7.64,0.454,16,
Cc1ccc(NCc2cc(N3CCCCC3)ccc2C#N)cc1,11.4,,,EC50 (Hepatitis C virus [1]): > 7.41 µM
CNCCN(C)c1ccc(C#N)c(CN2CCN(c3ccc(Cl)cc3)CC2)c1,15.8,0.289,54,
